Assay results: article PMC7485388 (ACS chemical biology, 2017)
“Also recorded” adds a separate entry of the source.

Tests used:
EphB3 WT = experiment: EphB3 autophosphorylation in HEK293 cells co-expressing EphB3 WT; assay type: cell-based, human; conditions: 100 nM; HEK293 co-expressing EphB3 WT and EphB1 T697G; ephrin-B2 stimulation
How it was run: (§1)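 HEK293 cells transfected with Eph kinase variants were exposed to a range of test compound concentrations. Lysate protein was quantified by BCA and normalized before Western blotting. Blots were probed for phospho-EphB, total EphB1 or EphB3, and β-actin, giving autophosphorylation relative to total receptor.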

EphB1 T697G = target: T1, EphB1 T697G (Homo sapiens, UniProt P54762, T697G); experiment: EphB1 autophosphorylation in transfected HEK293 cells; assay type: cell-based
T1 sequence (P54762 18-984 T697G): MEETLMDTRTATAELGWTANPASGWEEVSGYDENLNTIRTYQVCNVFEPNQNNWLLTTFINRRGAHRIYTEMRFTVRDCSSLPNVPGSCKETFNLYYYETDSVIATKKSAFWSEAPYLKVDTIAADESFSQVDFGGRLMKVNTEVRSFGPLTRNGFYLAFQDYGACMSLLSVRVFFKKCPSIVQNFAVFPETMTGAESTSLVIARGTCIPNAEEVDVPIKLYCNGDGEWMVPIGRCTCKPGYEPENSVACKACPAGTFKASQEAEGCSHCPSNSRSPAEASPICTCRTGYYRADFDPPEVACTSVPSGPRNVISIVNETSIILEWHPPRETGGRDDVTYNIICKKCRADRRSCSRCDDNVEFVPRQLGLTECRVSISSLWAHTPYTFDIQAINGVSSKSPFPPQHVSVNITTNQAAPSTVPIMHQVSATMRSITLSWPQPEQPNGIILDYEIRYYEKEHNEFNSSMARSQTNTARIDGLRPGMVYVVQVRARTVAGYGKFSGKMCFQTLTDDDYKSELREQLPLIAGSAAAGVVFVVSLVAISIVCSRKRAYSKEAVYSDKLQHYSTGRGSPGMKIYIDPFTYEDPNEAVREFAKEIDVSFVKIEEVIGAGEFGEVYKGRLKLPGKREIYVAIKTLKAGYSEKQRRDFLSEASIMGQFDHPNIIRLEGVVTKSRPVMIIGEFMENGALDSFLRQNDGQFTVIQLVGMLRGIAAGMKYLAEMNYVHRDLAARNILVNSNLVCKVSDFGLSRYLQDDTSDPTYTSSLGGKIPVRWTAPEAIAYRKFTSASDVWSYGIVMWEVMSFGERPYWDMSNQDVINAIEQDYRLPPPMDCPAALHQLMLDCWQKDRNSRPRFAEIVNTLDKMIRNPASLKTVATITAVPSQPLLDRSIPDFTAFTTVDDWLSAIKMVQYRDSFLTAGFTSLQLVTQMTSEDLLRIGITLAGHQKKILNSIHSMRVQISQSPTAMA
How it was run: as §1

- autophosphorylation of EphB1 T697G (EphB1 T697G; 100 nM, HEK293 co-expressing EphB3 WT and EphB1 T697G, ephrin-B2 stimulation): abolished
- selectivity factor between the two EphB1 mutants (T697G over G703C) (EphB1 T697G; in cells): ~ 500
SMILES: Cc1cccc(Cc2nn(C(C)(C)C)c3ncnc(N)c23)c1 [3MB-PP1]
- autophosphorylation of EphB3 WT (EphB3 WT): little effect
- inhibition of the three EphB1 alleles in cells (EphB1 T697G; 100 nM, HEK293, tested on WT, G703C, T697G): only inhibited the analog-sensitive allele; also recorded: only inhibited EphB1^T697G
